From ChEMBL document CHEMBL4184325, “Discovery of 4,7-Diamino-5-(4-phenoxyphenyl)-6-methylene-pyrimido[5,4- b]pyrrolizines as Novel Bruton's Tyrosine Kinase Inhibitors” (J Med Chem, 2018)

Tests used:
[1] = target: Tyrosine-protein kinase BTK (Homo sapiens, UniProt Q06187); experiment: Inhibition of recombinant human BTK using Poly(Glu, Tyr) 4:1 as substrate after 1 hr by ELISA
[2] = Drug metabolism in rat liver microsomes treated with (S)-N-(4-Amino-6-methylene-5-(4-phenoxyphenyl)-7,8-dihydro-6H-pyrimido[5,4-b]pyrrolizin-7-yl)but-2-ynamide after 3 hrs; assay type: ADME, microsome
[3] = Drug metabolism in human liver microsomes treated with (S)-N-(4-Amino-6-methylene-5-(4-phenoxyphenyl)-7,8-dihydro-6H-pyrimido[5,4-b]pyrrolizin-7-yl)but-2-ynamide after 3 hrs; assay type: ADME, microsome
[4] = Drug metabolism in rat liver microsomes treated with (S)-N-(4-Amino-6-methylene-5-(4-phenoxyphenyl)-7,8-dihydro-6H-pyrimido[5,4-b]pyrrolizin-7-yl)acrylamide after 3 hrs; assay type: ADME, microsome
[5] = Drug metabolism in mouse liver microsomes treated with (S)-N-(4-Amino-6-methylene-5-(4-phenoxyphenyl)-7,8-dihydro-6H-pyrimido[5,4-b]pyrrolizin-7-yl)acrylamide after 3 hrs; assay type: ADME, microsome
[6] = Drug metabolism in human liver microsomes treated with (S)-N-(4-Amino-6-methylene-5-(4-phenoxyphenyl)-7,8-dihydro-6H-pyrimido[5,4-b]pyrrolizin-7-yl)acrylamide after 3 hrs; assay type: ADME, microsome
[7] = Drug metabolism in mouse liver microsomes treated with (S)-N-(4-Amino-6-methylene-5-(4-phenoxyphenyl)-7,8-dihydro-6H-pyrimido[5,4-b]pyrrolizin-7-yl)but-2-ynamide after 3 hrs; assay type: ADME, microsome
Rattus norvegicus [8] = experiment: AUC (0 to infinity) in rat at 3 mg/kg, po; assay type: ADME, organism-based; design: dose 3 mg/kg, time infinity, route oral; conditions: in vivo
Method in brief: (§1)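 Rats dosed orally at 3 mg/kg; vehicle DMSO, Tween 80, normal saline; values are the average of three determinations.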

Mus musculus = experiment: Toxicity in CB17 SCID nude mouse xenografted with human TMD8 cells assessed as change in body weight at 25 mg/kg, po qd administered for 13 consecutive days measured during compound dosing up to day 17 post dose; assay type: organism-based; conditions: in vivo
Ramos = experiment: Antiproliferative activity against human Ramos cells after 72 hrs by MTT assay; assay type: functional, cell-based
Method in brief: (§2)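 Cells grown in RPMI-1640 with FBS at 37 °C, 5% CO2. Seeded and grown 2 h, then treated with various concentrations in PBS solution, each in triplicate, and cultured a further 72 h. Viability read by MTT. IC50 from the Logit method, given as mean ± SD of three independent determinations.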

TMD8 = experiment: Antiproliferative activity against human TMD8 cells after 72 hrs by MTT assay; assay type: functional, cell-based; conditions: TMD8, 72 h; method in brief: as §2
[9] = Drug metabolism in rat liver microsomes assessed as (S)-N-(4-amino-5-(4-(4-hydroxyphenoxy)phenyl)-6-methylene-7,8-dihydro-6H-pyrimido[5,4-b]pyrrolizin-7-yl)-4-hydroxybut-2-ynamide formation after 3 hrs; assay type: ADME, microsome
Rattus norvegicus [10] = experiment: (§3) Oral bioavailability in rat at 3 mg/kg; assay type: ADME, organism-based; conditions: in vivo
Method in brief: (§4)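 Rats were given compound at 1 mg/kg iv or 3 mg/kg po. Vehicle was DMSO, Tween 80 and normal saline. Values are the average of three determinations.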

[11] = Drug metabolism in human liver microsomes assessed as (S)-N-(4-amino-5-(4-(4-hydroxyphenoxy)phenyl)-6-methylene-7,8-dihydro-6H-pyrimido[5,4-b]pyrrolizin-7-yl)-4-hydroxybut-2-ynamide formation after 3 hrs; assay type: ADME, microsome
Rattus norvegicus [12] = experiment: Half life in rat at 1 mg/kg, iv; assay type: ADME, organism-based; conditions: in vivo
Method in brief: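 Rats given 1 mg/kg intravenously; vehicle DMSO, Tween 80, normal saline; values are the average of three determinations.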

[13] = Drug metabolism in human liver microsomes assessed as (S)-N-(4-amino-5-(4-hydroxyphenyl)-6-methylene-7,8-dihydro-6H-pyrimido[5,4-b]pyrrolizin-7-yl)but-2-ynamide formation after 3 hrs; assay type: ADME, microsome
Rattus norvegicus [14] = experiment: Volume of distribution at steady state in rat at 1 mg/kg, iv; assay type: ADME, organism-based; conditions: in vivo; method in brief: as §4
[15] = Drug metabolism in rat liver microsomes assessed as (S)-N-(4-amino-5-(4-(4-hydroxyphenoxy)phenyl)-6-methylene-7,8-dihydro-6H-pyrimido[5,4-b]pyrrolizin-7-yl)but-2-ynamide formation after 3 hrs; assay type: ADME, microsome
[16] = Cmax in rat at 3 mg/kg, po; assay type: ADME, organism-based; design: dose 3 mg/kg, route oral; conditions: in vivo; method in brief: as §1
[17] = Drug metabolism in rat liver microsomes assessed as (S)-N-(4-amino-6-methylene-5-(4-phenoxyphenyl)-7,8-dihydro-6H-pyrimido[5,4-b]pyrrolizin-7-yl)-4-hydroxybut-2-ynamide formation after 3 hrs; assay type: ADME, microsome
[18] = Tmax in rat at 3 mg/kg, po; assay type: ADME, organism-based; conditions: in vivo; method in brief: as §4
[19] = Drug metabolism in human liver microsomes assessed as (S)-N-(4-amino-6-methylene-5-(4-phenoxyphenyl)-7,8-dihydro-6H-pyrimido[5,4-b]pyrrolizin-7-yl)-4-hydroxybut-2-ynamide formation after 3 hrs; assay type: ADME, microsome
[20] = Drug metabolism in mouse liver microsomes assessed as (S)-N-(4-amino-5-(4-(4-hydroxyphenoxy)phenyl)-6-methylene-7,8-dihydro-6H-pyrimido[5,4-b]pyrrolizin-7-yl)but-2-ynamide formation after 3 hrs; assay type: ADME, microsome
[21] = Drug metabolism in rat liver microsomes assessed as (S)-N-(4-amino-5-(4-hydroxyphenyl)-6-methylene-7,8-dihydro-6H-pyrimido[5,4-b]pyrrolizin-7-yl)but-2-ynamide formation after 3 hrs; assay type: ADME, microsome
[22] = Drug metabolism in mouse liver microsomes assessed as (S)-N-(4-amino-6-methylene-5-(4-phenoxyphenyl)-7,8-dihydro-6H-pyrimido[5,4-b]pyrrolizin-7-yl)-4-hydroxybut-2-ynamide formation after 3 hrs; assay type: ADME, microsome
[23] = Drug metabolism in mouse liver microsomes assessed as (S)-4-(4-(4,7-diamino-6-methylene-7,8-dihydro-6H-pyrimido[5,4-b]pyrrolizin-5-yl)phenoxy)phenol formation after 3 hrs; assay type: ADME, microsome
[24] = target: Receptor tyrosine-protein kinase erbB-4 (Homo sapiens, UniProt Q15303); experiment: Inhibition of partial length human ErbB4 expressed in bacteria assessed as residual activity at 1 uM relative to control
Receptor tyrosine-protein kinase erbB-4, sequence (Q15303 whole entry): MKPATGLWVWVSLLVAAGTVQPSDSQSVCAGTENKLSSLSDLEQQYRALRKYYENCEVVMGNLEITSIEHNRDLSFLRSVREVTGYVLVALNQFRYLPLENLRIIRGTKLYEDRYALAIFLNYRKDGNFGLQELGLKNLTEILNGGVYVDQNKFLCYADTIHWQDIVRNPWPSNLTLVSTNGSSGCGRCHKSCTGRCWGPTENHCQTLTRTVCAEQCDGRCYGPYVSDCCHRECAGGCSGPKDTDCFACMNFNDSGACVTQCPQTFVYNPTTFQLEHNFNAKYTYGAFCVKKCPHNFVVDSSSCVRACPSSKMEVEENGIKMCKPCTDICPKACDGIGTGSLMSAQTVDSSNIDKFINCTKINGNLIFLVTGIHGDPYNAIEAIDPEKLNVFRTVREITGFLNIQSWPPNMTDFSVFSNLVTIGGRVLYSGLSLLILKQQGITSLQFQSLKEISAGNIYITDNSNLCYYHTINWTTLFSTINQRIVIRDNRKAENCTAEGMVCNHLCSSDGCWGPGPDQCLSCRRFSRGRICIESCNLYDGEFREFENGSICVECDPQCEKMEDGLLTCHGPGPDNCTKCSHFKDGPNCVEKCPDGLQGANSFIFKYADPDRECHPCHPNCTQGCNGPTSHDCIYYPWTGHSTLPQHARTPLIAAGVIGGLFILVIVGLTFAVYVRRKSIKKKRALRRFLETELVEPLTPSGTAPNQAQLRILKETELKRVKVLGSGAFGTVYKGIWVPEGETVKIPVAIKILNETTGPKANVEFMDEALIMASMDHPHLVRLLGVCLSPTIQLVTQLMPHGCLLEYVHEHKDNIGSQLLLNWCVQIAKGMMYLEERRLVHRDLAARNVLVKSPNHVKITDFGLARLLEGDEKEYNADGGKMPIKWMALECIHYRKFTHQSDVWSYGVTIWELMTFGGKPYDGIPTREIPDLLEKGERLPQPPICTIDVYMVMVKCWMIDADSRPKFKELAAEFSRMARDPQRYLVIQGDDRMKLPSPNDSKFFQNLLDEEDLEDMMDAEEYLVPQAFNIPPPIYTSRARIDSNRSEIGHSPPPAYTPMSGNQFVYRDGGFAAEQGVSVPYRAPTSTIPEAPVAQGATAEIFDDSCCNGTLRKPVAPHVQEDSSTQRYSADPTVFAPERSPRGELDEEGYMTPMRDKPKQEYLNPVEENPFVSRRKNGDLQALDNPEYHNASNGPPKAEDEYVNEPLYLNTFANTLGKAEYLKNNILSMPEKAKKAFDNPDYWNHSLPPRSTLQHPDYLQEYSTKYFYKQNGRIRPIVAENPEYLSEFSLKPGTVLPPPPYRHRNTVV
Method in brief: (§5)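 KINOMEscan competition binding panel of 468 kinases with compound at 1 μM. Result is % control = (test − positive control signal)/(DMSO negative − positive control signal) × 100.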

[25] = target: Dual specificity mitogen-activated protein kinase kinase; MEK1/2 (Homo sapiens) (UniProt P36507+Q02750); experiment: Inhibition of human MEK assessed as residual activity at 1 uM relative to control; assay type: protein assay; method in brief: as §5
Dual specificity mitogen-activated protein kinase kinase; MEK1/2 (Homo sapiens), sequence (P36507 whole entry, looked up): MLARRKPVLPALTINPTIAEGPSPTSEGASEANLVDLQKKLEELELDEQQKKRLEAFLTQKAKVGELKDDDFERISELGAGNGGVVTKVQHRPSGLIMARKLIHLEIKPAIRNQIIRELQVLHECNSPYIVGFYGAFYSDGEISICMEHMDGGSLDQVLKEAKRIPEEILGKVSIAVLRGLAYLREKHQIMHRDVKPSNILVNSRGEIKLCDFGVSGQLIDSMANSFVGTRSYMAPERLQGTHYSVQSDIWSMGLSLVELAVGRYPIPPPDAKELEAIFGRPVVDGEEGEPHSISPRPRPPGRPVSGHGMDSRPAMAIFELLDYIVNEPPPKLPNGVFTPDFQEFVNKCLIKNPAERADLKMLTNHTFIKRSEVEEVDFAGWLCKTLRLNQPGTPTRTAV
Dual specificity mitogen-activated protein kinase kinase; MEK1/2 (Homo sapiens), sequence (Q02750 whole entry, looked up): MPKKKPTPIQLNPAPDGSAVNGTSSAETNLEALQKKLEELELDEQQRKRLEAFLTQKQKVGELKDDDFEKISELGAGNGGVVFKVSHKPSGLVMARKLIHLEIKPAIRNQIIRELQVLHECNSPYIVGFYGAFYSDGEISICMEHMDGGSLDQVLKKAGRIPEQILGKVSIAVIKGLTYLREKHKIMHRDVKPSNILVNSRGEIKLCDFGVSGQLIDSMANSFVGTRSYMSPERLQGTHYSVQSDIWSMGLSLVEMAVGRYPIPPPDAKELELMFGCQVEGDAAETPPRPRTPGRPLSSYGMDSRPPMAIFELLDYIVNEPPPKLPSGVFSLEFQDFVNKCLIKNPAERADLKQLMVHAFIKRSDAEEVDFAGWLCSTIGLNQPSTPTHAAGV

[26] = target: Tyrosine-protein kinase BTK (Homo sapiens, UniProt Q06187, C481S); experiment: Inhibition of recombinant full-length N-terminal His-tagged human BTK C481S mutant expressed in baculovirus infected Sf9 insect cells using Poly(Glu, Tyr) 4:1 as substrate after 1 hr by ELISA
Tyrosine-protein kinase BTK (Homo sapiens, UniProt Q06187, C481S), sequence (Q06187 2-659 C481S limits assumed): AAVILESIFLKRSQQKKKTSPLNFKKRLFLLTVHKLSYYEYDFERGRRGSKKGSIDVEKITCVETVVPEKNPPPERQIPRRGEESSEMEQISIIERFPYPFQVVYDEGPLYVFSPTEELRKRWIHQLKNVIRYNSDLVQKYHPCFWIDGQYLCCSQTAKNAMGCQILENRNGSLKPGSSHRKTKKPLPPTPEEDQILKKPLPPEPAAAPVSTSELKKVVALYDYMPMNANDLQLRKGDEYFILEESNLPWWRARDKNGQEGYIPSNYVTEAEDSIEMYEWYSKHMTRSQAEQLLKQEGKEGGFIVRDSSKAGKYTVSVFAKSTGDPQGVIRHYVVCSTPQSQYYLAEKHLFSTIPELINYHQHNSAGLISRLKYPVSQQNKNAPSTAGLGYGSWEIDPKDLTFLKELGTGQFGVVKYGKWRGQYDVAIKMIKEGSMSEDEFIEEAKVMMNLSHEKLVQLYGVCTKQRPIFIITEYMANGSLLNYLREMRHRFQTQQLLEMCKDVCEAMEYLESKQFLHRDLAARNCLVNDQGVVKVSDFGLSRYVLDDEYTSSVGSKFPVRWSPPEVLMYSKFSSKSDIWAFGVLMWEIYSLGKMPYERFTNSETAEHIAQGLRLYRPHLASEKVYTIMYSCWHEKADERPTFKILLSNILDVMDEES

[27] = target: Tyrosine-protein kinase Blk (Homo sapiens, UniProt P51451); experiment: Inhibition of partial length human BLK expressed in bacteria assessed as residual activity at 1 uM relative to control; method in brief: as §5
Tyrosine-protein kinase Blk, sequence (P51451 2-505 limits assumed): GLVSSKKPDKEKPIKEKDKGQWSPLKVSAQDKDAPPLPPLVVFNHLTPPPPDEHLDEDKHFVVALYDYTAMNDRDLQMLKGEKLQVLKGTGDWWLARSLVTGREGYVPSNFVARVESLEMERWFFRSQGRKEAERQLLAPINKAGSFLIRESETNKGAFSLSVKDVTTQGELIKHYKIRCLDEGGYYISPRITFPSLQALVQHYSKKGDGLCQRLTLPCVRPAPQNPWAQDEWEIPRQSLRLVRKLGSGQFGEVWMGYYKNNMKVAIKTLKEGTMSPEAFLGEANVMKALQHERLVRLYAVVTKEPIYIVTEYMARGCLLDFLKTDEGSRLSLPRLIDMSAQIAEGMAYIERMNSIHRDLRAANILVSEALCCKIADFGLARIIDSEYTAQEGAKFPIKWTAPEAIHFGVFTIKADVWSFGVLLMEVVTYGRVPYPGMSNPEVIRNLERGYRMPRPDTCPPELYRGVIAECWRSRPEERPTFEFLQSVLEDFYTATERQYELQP

[28] = as §3; assay type: ADME, organism-based; conditions: in vivo; method in brief: as §4

Tyrosine-protein kinase BTK (Homo sapiens, UniProt Q06187), sequence (Q06187 whole entry): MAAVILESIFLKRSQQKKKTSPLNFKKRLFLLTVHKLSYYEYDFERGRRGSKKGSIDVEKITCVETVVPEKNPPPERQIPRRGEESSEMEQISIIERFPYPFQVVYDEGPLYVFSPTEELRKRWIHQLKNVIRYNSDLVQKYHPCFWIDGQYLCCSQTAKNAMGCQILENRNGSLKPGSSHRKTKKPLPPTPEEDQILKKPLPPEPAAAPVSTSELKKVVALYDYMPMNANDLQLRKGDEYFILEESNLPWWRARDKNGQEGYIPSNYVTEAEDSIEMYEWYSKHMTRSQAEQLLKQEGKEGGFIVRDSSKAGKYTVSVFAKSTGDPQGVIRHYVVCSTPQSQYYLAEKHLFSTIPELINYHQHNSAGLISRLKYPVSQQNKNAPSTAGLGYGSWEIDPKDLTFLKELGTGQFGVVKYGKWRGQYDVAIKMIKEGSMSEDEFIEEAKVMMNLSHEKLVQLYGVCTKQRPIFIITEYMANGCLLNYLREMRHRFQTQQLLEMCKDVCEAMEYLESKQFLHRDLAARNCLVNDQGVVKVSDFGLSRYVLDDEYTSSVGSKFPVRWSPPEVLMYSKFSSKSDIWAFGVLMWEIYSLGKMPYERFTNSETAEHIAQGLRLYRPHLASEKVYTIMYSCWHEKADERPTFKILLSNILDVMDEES

With C=C1c2c(-c3ccc(Oc4ccccc4)cc3)c3c(N)ncnc3n2C[C@@H]1NC(=O)C#CC the IC50 [1] was 3.3 nM.

With C=C1c2c(-c3ccc(Oc4ccc(O)cc4)cc3)c3c(N)ncnc3n2C[C@H]1NC(=O)C#CCO the Drug metabolism [2] was “Metabolite_Detected” and the Drug metabolism [3] was “Metabolite_Detected”.

Molecule C=CC(=O)N[C@@H]1Cn2c(c(-c3ccc(Oc4ccc(F)cc4)cc3)c3c(N)ncnc32)C1=C has an IC50 [1] of 2.2 nM.

Molecule C=CC(=O)NCCC(=O)NC1Cn2c(c(-c3ccc(Oc4ccccc4)cc3)c3c(N)ncnc32)C1=C (stereo not drawn) has an IC50 [1] of 725 nM.

With C=C1c2c(-c3ccc(Oc4ccccc4)cc3)c3c(N)ncnc3n2C[C@H]1NC(=O)C=CO the Drug metabolism [4] was “Metabolite_Detected”, the Drug metabolism [5] was “Metabolite_Detected” and the Drug metabolism [6] was “Metabolite_Detected”.

In the case of C=C1c2c(-c3ccc(Oc4ccccc4)cc3)c3c(N)ncnc3n2C[C@H]1NC(=O)C#CCO, the Drug metabolism [7] is reported as “Metabolite_Detected”, the Drug metabolism [2] is reported as “Metabolite_Detected” and the Drug metabolism [3] is reported as “Metabolite_Detected”.

With C=CC(=O)N[C@@H]1Cn2c(c(-c3ccc(Oc4ccc(O)cc4)cc3)c3c(N)ncnc32)C1=C the Drug metabolism [4] was “Metabolite_Detected”, the Drug metabolism [5] was “Metabolite_Detected” and the Drug metabolism [6] was “Metabolite_Detected”.

For C=C1c2c(-c3ccc(Oc4ccccc4)cc3)c3c(N)ncnc3n2CC1NC(=O)C#CC (racemic), the IC50 [1] was 2.1 nM.

Molecule CCC(=O)NC1CCc2c(-c3ccc(Oc4ccccc4)cc3)c3c(N)ncnc3n2C1 (stereo not drawn) has an IC50 [1] of 417 nM.

With C=CC(=O)N[C@@H]1Cn2c(c(-c3ccc(O)cc3)c3c(N)ncnc32)C1=C the Drug metabolism [4] was “Metabolite_Detected” and the Drug metabolism [6] was “Metabolite_Detected”.

In the case of C=CC(=O)N[C@@H]1Cn2c(c(-c3ccc(C(=O)NCc4ccccn4)cc3)c3c(N)ncnc32)C1=C, the IC50 [1] is reported as 3.1 nM.

Work on C=CC(=O)NCC(=O)NC1Cn2c(c(-c3ccc(Oc4ccccc4)cc3)c3c(N)ncnc32)C1=C (stereo not drawn) yielded an IC50 [1] of 23.6 nM.

For C=C1c2c(-c3ccc(O)cc3)c3c(N)ncnc3n2C[C@H]1NC(=O)C#CC, the Drug metabolism [2] was “Metabolite_Detected” and the Drug metabolism [3] was “Metabolite_Detected”.

In the case of C=C1c2c(-c3ccc(Oc4ccccc4)cc3)c3c(N)ncnc3n2C[C@H]1NC(=O)C(O)CO (stereo partly drawn), the Drug metabolism [4] is reported as “Metabolite_Detected”, the Drug metabolism [5] is reported as “Metabolite_Detected” and the Drug metabolism [6] is reported as “Metabolite_Detected”.

For C=CC(=O)N1CCC[C@@H](n2nc(-c3ccc(Oc4ccccc4)cc3)c3c(N)ncnc32)C1 [IBRUTINIB], the AUC (Rattus norvegicus [8]) was 57 ng·h/mL, the Activity (Mus musculus) was “Non-Toxic” and the IC50 (Ramos) was 0.92 µM. It also gave an IC50 (TMD8) of 10 nM.

With C=CC(=O)N[C@@H]1Cn2c(c(-c3ccc(C(=O)N[C@@H](C)c4ccccn4)cc3)c3c(N)ncnc32)C1=C the IC50 [1] was 50.4 nM.

C=C1c2c(-c3ccc(Oc4ccccc4)cc3)c3c(N)ncnc3n2CC1NC(=O)CC (stereo not drawn) showed an IC50 [1] of 62.6 nM.

In the case of C=CC(=O)N[C@@H]1Cn2c(c(-c3ccc(C(=O)Nc4cc(C(F)(F)F)ccn4)cc3)c3c(N)ncnc32)C1=C, the IC50 [1] is reported as 0.8 nM.

In the case of C=CC(=O)N[C@@H]1Cn2c(c(-c3ccc(Oc4ccc(C(F)(F)F)cc4)cc3)c3c(N)ncnc32)C1=C, the IC50 [1] is reported as 7.4 nM.

For C=C1c2c(-c3ccc(Oc4ccccc4)cc3)c3c(N)ncnc3n2C[C@H]1NC(=O)C#CC, the Drug metabolism [9] was “Metabolite_Detected”, the AUC (Rattus norvegicus [8]) was 557 ng·h/mL and the IC50 [1] was 0.4 nM. The F (Rattus norvegicus [10]) was 35.8%, the Drug metabolism [11] was “Metabolite_Detected” and the t1/2 (Rattus norvegicus [12]) was 32.4 min. The Drug metabolism [13] was “Metabolite_Detected”, the Vdss (Rattus norvegicus [14]) was 1.39 L/kg and the Drug metabolism [15] was “Metabolite_Detected”. The Cmax [16] was 340 ng/mL, the Drug metabolism [17] was “Metabolite_Detected” and the Tmax [18] was 15 min. For the same molecule, the Drug metabolism [19] was “Metabolite_Detected”, the Drug metabolism [20] was “Metabolite_Detected” and the Drug metabolism [21] was “Metabolite_Detected”. For the same molecule, the Drug metabolism [22] was “Metabolite_Detected” and the Drug metabolism [23] was “Metabolite_Detected”.

Work on C=CC(=O)N[C@@H]1Cn2c(c(-c3ccc(Oc4ccc(C(C)(C)C)cc4)cc3)c3c(N)ncnc32)C1=C yielded an IC50 [1] of 3.7 nM.

C=CC(=O)N[C@@H](C)C(=O)NC1Cn2c(c(-c3ccc(Oc4ccccc4)cc3)c3c(N)ncnc32)C1=C (stereo partly drawn) gave an IC50 [1] of 40.1 nM.

With C=C1c2c(-c3ccc(Oc4ccc(O)cc4)cc3)c3c(N)ncnc3n2C[C@H]1NC(=O)C#CC the Drug metabolism [7] was “Metabolite_Detected”, the Drug metabolism [2] was “Metabolite_Detected” and the Drug metabolism [3] was “Metabolite_Detected”.

With C=CC(=O)N[C@@H]1Cn2c(c(-c3ccc(C(=O)N[C@@H](COC)c4ccccn4)cc3)c3c(N)ncnc32)C1=C the IC50 [1] was 4.3 nM.

Work on C=C1c2c(-c3ccc(Oc4ccccc4)cc3)c3c(N)ncnc3n2CC1NC(=O)/C=C/CN(C)C (stereo not drawn) yielded an IC50 [1] of 4.3 nM.

Molecule C=CC(=O)NC1Cn2c(c(-c3ccc(Oc4ccccc4)cc3)c3c(N)ncnc32)C1=C (racemic) has an IC50 [1] of 2.8 nM, an Activity [24] of less than 1% and an Activity [25] of less than 1%. For the same molecule, the IC50 [26] was 464 nM and the Activity [27] was less than 1%.

For C=CC(=O)N[C@H]1Cn2c(c(-c3ccc(Oc4ccccc4)cc3)c3c(N)ncnc32)C1=C, the IC50 [1] was 6.1 nM.

With C=C1c2c(-c3ccc(Oc4ccc(O)cc4)cc3)c3c(N)ncnc3n2C[C@H]1N the Drug metabolism [4] was “Metabolite_Detected”, the Drug metabolism [7] was “Metabolite_Detected” and the Drug metabolism [5] was “Metabolite_Detected”.

Molecule C=CC(=O)NC1(C(=O)NC2Cn3c(c(-c4ccc(Oc5ccccc5)cc4)c4c(N)ncnc43)C2=C)CC1 (stereo not drawn) has an IC50 [1] of 23.8 nM.

Work on C=CC(=O)N[C@@H]1Cn2c(c(-c3ccc(Oc4ccc(OC(F)(F)F)cc4)cc3)c3c(N)ncnc32)C1=C yielded an IC50 [1] of 3.5 nM.

Work on C=CC(=O)N[C@@H]1Cn2c(c(-c3ccc(C(=O)Nc4ccccn4)cc3)c3c(N)ncnc32)C1=C yielded an IC50 [1] of 0.5 nM, a bioavailability [28] of 8.24% and an IC50 (Ramos) of 14.3 µM. It also gave an IC50 (TMD8) of 4 nM.

In the case of C=C1c2c(-c3ccc(Oc4ccccc4)cc3)c3c(N)ncnc3n2CC1N (stereo not drawn), the IC50 [1] is reported as greater than 1000 nM.
